Screening results from PubChem.
Shown are actives, neighbours in structure and some others; about 1.4% of the full set was active somewhere.
DAGLB inh – diacylglycerol lipase beta (human) inhibition; AID 504411; HEK293T DAGLB membrane lysate, EnzChek fluorogenic substrate; 340,000 tested, 0.059% active; inhibition, % at 5.17 µM; in the data active means inhibition above about 34%;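 further: 0% = enzyme with vehicle and 100% = wells lacking enzyme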
Target sequence (Q8NCG7 whole entry, looked up): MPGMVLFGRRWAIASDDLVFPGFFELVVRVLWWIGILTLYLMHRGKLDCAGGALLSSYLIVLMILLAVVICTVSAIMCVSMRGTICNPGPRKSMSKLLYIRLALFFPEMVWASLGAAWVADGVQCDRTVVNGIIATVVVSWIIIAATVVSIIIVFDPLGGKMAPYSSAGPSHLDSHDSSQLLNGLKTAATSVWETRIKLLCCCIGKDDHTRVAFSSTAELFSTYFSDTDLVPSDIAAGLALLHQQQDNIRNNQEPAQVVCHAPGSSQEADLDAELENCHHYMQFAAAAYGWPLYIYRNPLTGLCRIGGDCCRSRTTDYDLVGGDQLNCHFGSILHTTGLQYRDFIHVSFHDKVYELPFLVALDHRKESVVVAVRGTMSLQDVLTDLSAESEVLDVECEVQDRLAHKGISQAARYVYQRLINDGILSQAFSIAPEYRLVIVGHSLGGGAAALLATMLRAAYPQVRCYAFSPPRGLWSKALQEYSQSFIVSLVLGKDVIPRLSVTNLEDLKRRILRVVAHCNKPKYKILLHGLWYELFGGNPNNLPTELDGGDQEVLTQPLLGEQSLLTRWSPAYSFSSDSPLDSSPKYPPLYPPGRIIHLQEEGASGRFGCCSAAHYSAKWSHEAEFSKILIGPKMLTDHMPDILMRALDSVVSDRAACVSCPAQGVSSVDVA
HTR5A ag ctr – activates human HTR5A in OPRM1-OPRD1 agonist counter-screen; P47898; HTR5A agonist assay, luminescence, cell-based; activation, % at 9.3 µM; 340,000 tested, 0.61% active; AID 504692; in the data active means activation mostly above about 9.5%, no sharp cut-off; inactive means mostly below about 7.6%;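 further: 0% = cells with vehicle only and 100% = reference agonist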
OPRM1-OPRD1 inv – inverse agonist of human OPRM1-OPRD1 heterodimerization | P35372+P41143 | cell-based MOR-DOR heterodimer luminescence, inverse agonism | inhibition, % at 9.3 µM | 340,000 tested, 0.21% active | AID 504357; in the data active means inhibition above about 22%, passing the limit was not always enough;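 further: 0% = cells with DMSO and 100% = wells without cells with DMSO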
Arrestin-AP2 inh – blocks beta-arrestin peptide binding to AP2 adaptin; FITC-arrestin peptide / GST-AP2 beads, flow cytometry; AP2 beta2 appendage carries R879A mutation; inhibition, % at 10 µM; 340,000 tested, 0.31% active;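 active means inhibition above a set limit, near 3 SD of compounds lacking own fluorescence, cut at about 54% in these data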;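 further: plate controls were DMSO wells for no effect and 5 µM unlabelled arrestin peptide for full effect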
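System: GST-AP2 R879A glutathione beads; medium: PBS, Tween 20 0.05%, BSA 0.1%; reagent: fluorescein-tagged arrestin peptide at 50 nM final; schedule: pre-incubation 12 min, peptide binding 1 h, room temperature; detection: flow cytometry, FL1 (488/535 nm); read-out: inhibition as reduced fluorescein signal on beads, percent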
HTR5A inv ctr – inverse agonist of human HTR5A in OPRM1-OPRD1 counter-screen; HTR5A cell line, luminescence, inverse agonism; inhibition, % at 9.3 µM; 340,000 tested, 0.083% active; AID 504634; in the data active means inhibition mostly above about 23%, no sharp cut-off; inactive means mostly below about 18%;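 further: 0% = cells with DMSO and 100% = no-cell wells with DMSO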
MOR-DOR ag – OPRM1-OPRD1 heterodimerization agonism | cells, luminescence | activation, % at 9.3 µM | 340,000 tested, 0.3% active;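 further: 0% = vehicle-treated cells and 100% = reference agonist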
MOR-DOR ag conf – OPRM1-OPRD1 heterodimer agonism, confirmation. cells, MOR-DOR heterodimerization, luminescence complementation. shares compounds with MOR-DOR ag. activation, % at 9.3 µM. 830 tested, 45% active. AID 504904;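 further: 0% = vehicle-treated cells and 100% = reference agonist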
HTR5A ag ctr2 – activates human HTR5A in OPRM1-OPRD1 agonist counter-screen | shares compounds with MOR-DOR ag | HTR5A agonist counterscreen, cell luminescence | activation, % at 9.3 µM | 830 tested, 8% active | AID 504905; in the data active means activation above about 17%;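 further: 0% = vehicle-treated cells and 100% = reference agonist response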
Active calls of the source: *; i = inactive; nt = no result given. Unless noted, no stated cut-off is given here; in the data, active means activation above about 18%; inactive means the rest.

SMILES	DAGLB inh	HTR5A ag ctr	OPRM1-OPRD1 inv	Arrestin-AP2 inh	HTR5A inv ctr	MOR-DOR ag	MOR-DOR ag conf	HTR5A ag ctr2
O=C(OC1C2CCC1C1CN(CCc3ccccc3)CC12)c1ccccc1 (stereo unspecified)	-2.1	3.3	-108.6	17.4	-8.8	18.1*	59.9*	1.8
Cc1cccc2c1N(CCCOc1ccccc1)C(=O)C2=O	7.1	-3.4	26.0	12.1	-22.5	-4.5	nt	nt
C[C@@H]1CN([C@H](C)CO)C(=O)CCCn2nncc2CO[C@H]1CN(C)S(=O)(=O)c1cccc(C#N)c1	-3.6	nt	nt	nt	nt	nt	nt	nt
CCc1ccc(OCC(=O)Nc2ccc(S(=O)(=O)N3CCCC3)cc2)c(Br)c1	-3.9	-2.7	-103.7	20.1	-13.5	19.4*	1.0	-4.5
Oc1ccc(Oc2ccc3c(C(F)(F)F)cc(C(F)(F)F)nc3n2)cc1	-1.3	15.2	-103.3	-1.4	-32.2	19.8*	82.2*	-1.1
COc1cccc(S(=O)(=O)N(C)C[C@H]2OCc3cnnn3CCCC(=O)N([C@@H](C)CO)C[C@H]2C)c1	-0.4	nt	nt	nt	nt	nt	nt	nt
COC(=O)c1ccc(C(=S)NCC2(N(C)C)CCCCC2)cc1	-1.3	5.7	-199.1	-4.3	-16.0	37.3*	3.4	70.0*
Cc1cccc(NC(=S)NC(=O)CCc2ccccc2)c1	-16.1	0.1	-98.0	5.5	-0.4	18.1*	351.9*	-0.8
Cc1cc(C)c(NC(=O)Cn2nnc(C(=O)NCc3cccs3)c2N)c(C)c1	0.2	0.3	-122.6	13.8	-41.5	22.2*	0.0	-3.8
Cc1cc(/C=C2\SC(=S)N(C)C2=O)c(C)n1-c1ccc(O)cc1	-17.7	6.7	-270.8	-5.0	0.3	51.9*	33.1*	-1.5
CC1=C(C(=O)N2CCOCC2)CC(CC(=O)NCc2cccc3ccccc23)C(=O)N1Cc1ccccc1 (stereo unspecified)	-1.1	nt	nt	nt	nt	nt	nt	nt
CCOc1ccc2[nH]c3c(N4CCN(c5ccccn5)CC4)ncnc3c2c1	-0.1	0.5	-200.2	29.2	-11.3	35.1*	18.9*	7.8
O=S(=O)(c1c(Cl)cc(Br)cc1Cl)N1CCN(C(=S)NC2CC2)CC1	-1.2	-0.4	-413.5	1.7	1.4	85.1*	121.7*	3.6
CCOC(=O)CNC(=O)CSc1nc(C(C)C)nc2c1cnn2-c1ccccc1	-4.3	nt	nt	nt	nt	nt	nt	nt
COCCn1c(SCC(=O)Nc2ccc(N3CCOCC3)cc2)nc2ccccc21	-1.5	-0.4	0.4	18.1	-7.6	-0.1	nt	nt
FC(F)(F)c1cccc(Cn2c3[n+](c4ccc(C(F)(F)F)cc42)CCCCC3)c1	1.9	-1.2	5.5	-8.1	3.2	-1.2	nt	nt
CCCN1C(=O)c2ccccc2NC1c1ccc(OC)c(CSc2ccccn2)c1 (stereo unspecified)	-3.2	4.7	-117.7	6.6	15.2	22.2*	16.5	0.5
CCc1ccc2[nH]c(=O)c(CN(CCCN3CCOCC3)C(=O)Nc3ccccc3)cc2c1	3.3	-5.0	-0.9	-5.3	12.7	0.2	nt	nt
O=P1(O)CC2=C(CC=CC2)C1	-2.7	nt	nt	nt	nt	nt	nt	nt
Cc1ccc(COn2c(-c3ccc(Cl)cc3Cl)nc3ncccc32)cc1	0.0	1.3	-432.9	11.2	-3.6	76.6*	1.2	35.0*
Cc1ccc(-c2nn(-c3cccc(F)c3)cc2CNCc2cccnc2)o1	5.9	2.0	-132.7	32.0	-5.6	26.1*	0.3	2.9
Cc1ccc(C)c(NC(=S)NCC(c2ccccc2)N(C)C)c1 (stereo unspecified)	-1.0	2.1	i	-7.7	-5.8	264.6*	360.5*	-1.7
Cc1ccc(C2Nc3ccccc3NC3=C2C(=O)CC(C)(C)C3)c(O)c1 (stereo unspecified)	-1.9	1.0	7.3	-5.2	-3.8	-1.5	nt	nt
COc1ccc(C2Nc3ccccc3C(=O)N2Cc2ccco2)cc1COc1ccc(F)cc1 (stereo unspecified)	-2.5	-0.3	-204.8	12.3	-19.6	37.7*	26.0*	-0.6
COCCCn1c(N)c(-c2nc3ccccc3n2C)c2nc3ccccc3nc21	-3.1	-1.6	i	-2.8	5.2	117.2*	142.5*	-1.2
SMILES	DAGLB inh	HTR5A ag ctr	OPRM1-OPRD1 inv	Arrestin-AP2 inh	HTR5A inv ctr	MOR-DOR ag	MOR-DOR ag conf	HTR5A ag ctr2
COc1ccc2nc3cc(Cl)ccc3c(Nc3cc(C(C)C)c(O)cc3C)c2c1	15.1	2.2	-110.3	3.1	-8.5	19.9*	14.8	3.2
CN(C)C(CNC(=O)CCOc1ccccc1)c1ccco1 (stereo unspecified)	-0.8	5.8	-141.3	13.3	4.2	26.3*	23.8*	3.2
CC(C)Cn1nc(C(=O)NCc2ccccc2CN2CCCC2)c2ccccc2c1=O	-1.0	2.9	i	48.7	-7.5	162.9*	3.5	0.8
CC(=O)Nc1ccc(S(=O)(=O)Nc2cccc3cccnc23)cc1	-1.4	-8.1	26.0	-5.4	19.5	-4.7	nt	nt
CCOC(=O)C1(CC2CC2)CCN(Cc2cnc(-c3ccccc3C)nc2)CC1	-3.8	-4.0	-395.9	-2.6	24.2	79.0*	71.8*	2.8
CCOC(=O)C1(CC)Oc2ccccc2C(c2ccc(OC)cc2)=C1C(=O)OC (stereo unspecified)	-14.8	-2.5	6.1	2.1	9.1	-1.1	nt	nt
CCOC(=O)C1(CCOc2ccccc2)CCN(Cc2ccc(OC)c(O)c2)CC1	-5.2	-0.7	-367.9	3.3	2.5	77.2*	75.0*	2.6
COc1ccc(-c2ccc3c(c2)O[C@H](CN(C)C(=O)Nc2ccccc2F)[C@@H](C)CN([C@H](C)CO)S3(=O)=O)cc1	0.5	nt	nt	nt	nt	nt	nt	nt
O=[N+]([O-])c1ccc(Nc2cccc3c2[nH]c2c(-c4ccccc4)nccc23)c([N+](=O)[O-])c1	12.9	-1.0	-6.9	5.2	3.8	1.6	nt	nt
CN(C)C(CNC(C(=O)Nc1ccc([N+](=O)[O-])cc1Br)c1ccccc1)c1ccccc1 (stereo unspecified)	-1.6	9.6	-317.6	-21.2	35.4	65.9*	79.0*	4.1
Cc1nc(SCC(=O)N(CC(C)C)C2CCS(=O)(=O)C2)c(C#N)c(C)c1C (stereo unspecified)	1.3	-2.4	5.8	-3.0	10.4	-0.9	nt	nt
O=C(Nc1ccccn1)c1cc(-c2cccnc2)nc2ccc(Br)cc12	-1.6	2.6	-158.2	4.1	-8.4	32.8*	20.1*	10.1
C=CS(=O)(=O)c1c2cc(OC)ccc2nc2ccc(OC)cc12	-1.4	2.2	-26.5	24.8	-8.4	6.0	nt	nt
COc1ccccc1OCC(=O)/C=C1/N(C)c2ccccc2C1(C)C	-8.0	-4.9	-13.4	11.1	12.2	2.8	nt	nt
Cc1ccc(N2C(=O)N(CC(=O)NCc3ccc(Cl)cc3)C(=O)C2C)cc1 (stereo unspecified)	-1.8	-0.8	9.4	-4.2	-18.4	-1.6	nt	nt
Cc1ccc(-c2nn(-c3cccc(F)c3)cc2CN2CCN(c3ccccn3)CC2)o1	-1.6	6.0	-194.5	19.1	24.2	37.3*	-5.2	0.7
